Data taken from ChEMBL document CHEMBL5331111, “Synthetic Biology Facilitates Semisynthetic Development of Type V Glycopeptide Antibiotics Targeting Vancomycin-Resistant Enterococcus” (J Med Chem, 2023).
≈ marks a conversion by molar mass, not a printed value.

Assays:
Type in all cases: functional
[1] = test system: Staphylococcus aureus; assay: Antibacterial activity against Staphylococcus aureus ATCC 33591 assessed as reduction in bacterial growth by Mueller-Hinton broth based assay
Procedure, shortened: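 Broth MIC by standard procedure in Mueller-Hinton broth, for both B. subtilis 168 and S. aureus ATCC 33591.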

[2] = test system: Mycolicibacterium smegmatis; assay: Antimycobacterial activity against Mycobacterium smegmatis MC2 155 assessed as inhibition of bacterial growth measured after 2 days by resazurin dye based analysis; details: MC2 155, 48 h, time 2 day
Procedure, shortened: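 Strains grown in 7H9 broth with 0.2% glycerol, 10% OADC and 0.05% Tween-80. Inoculum was about 5 × 10^5 CFU/mL, checked by plating on 7H10/OADC agar to be 3–8 × 10^5. Read at 2 days for M. smegmatis and 7 days for M. tuberculosis H37Ra, M. bovis and M. avium. Resazurin 30 μg/mL was then added for one further day. Values are averages of at least two experiments.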

[3] = test system: Enterococcus faecium; assay: Antibacterial activity against vancomycin-resistant Enterococcus faecium ATCC 700221 assessed as inhibition of bacterial growth by Mueller-Hinton broth based assay
[4] = test system: Enterococcus faecalis; assay: Antibacterial activity against vancomycin-resistant Enterococcus faecalis ATCC 51299 assessed as inhibition of bacterial growth by Mueller-Hinton broth based assay
[5] = test system: Enterococcus faecium; assay: Antibacterial activity against wild type Enterococcus faecium ATCC 19434 assessed as inhibition of bacterial growth by Mueller-Hinton broth based assay
[6] = test system: Enterococcus gallinarum; assay: Antibacterial activity against vancomycin-resistant Enterococcus gallinarum ATCC 49573 assessed as inhibition of bacterial growth by Mueller-Hinton broth based assay
[7] = test system: Enterococcus faecium; assay: Antibacterial activity against Enterococcus faecium WCC 0491 assessed as inhibition of bacterial growth by Mueller-Hinton broth based assay
[8] = test system: Enterococcus faecium; assay: Antibacterial activity against Enterococcus faecium WCC 0492 assessed as inhibition of bacterial growth by Mueller-Hinton broth based assay
[9] = test system: Enterococcus faecium; assay: Antibacterial activity against Enterococcus faecium WCC 0495 assessed as inhibition of bacterial growth by Mueller-Hinton broth based assay
[10] = test system: Enterococcus faecium; assay: Antibacterial activity against Enterococcus faecium WCC 0498 assessed as inhibition of bacterial growth by Mueller-Hinton broth based assay
[11] = test system: Enterococcus faecium; assay: Antibacterial activity against Enterococcus faecium WCC 0499 assessed as inhibition of bacterial growth by Mueller-Hinton broth based assay
[12] = test system: Enterococcus faecium; assay: Antibacterial activity against Enterococcus faecium WCC 0500 assessed as inhibition of bacterial growth by Mueller-Hinton broth based assay
[13] = test system: Enterococcus faecium; assay: Antibacterial activity against Enterococcus faecium WCC 0502 assessed as inhibition of bacterial growth by Mueller-Hinton broth based assay
[14] = test system: Enterococcus faecium; assay: Antibacterial activity against Enterococcus faecium WCC 0506 assessed as inhibition of bacterial growth by Mueller-Hinton broth based assay
[15] = test system: Enterococcus faecium; assay: Antibacterial activity against Enterococcus faecium WCC 0516 assessed as inhibition of bacterial growth by Mueller-Hinton broth based assay
[16] = test system: Enterococcus faecium; assay: Antibacterial activity against Enterococcus faecium WCC 0524 assessed as inhibition of bacterial growth by Mueller-Hinton broth based assay
[17] = test system: Enterococcus faecium; assay: Antibacterial activity against Enterococcus faecium WCC 0528 assessed as inhibition of bacterial growth by Mueller-Hinton broth based assay
[18] = test system: Enterococcus faecium; assay: Antibacterial activity against Enterococcus faecium WCC 0533 assessed as inhibition of bacterial growth by Mueller-Hinton broth based assay
[19] = test system: Enterococcus faecium; assay: Antibacterial activity against Enterococcus faecium WCC 0534 assessed as inhibition of bacterial growth by Mueller-Hinton broth based assay
[20] = test system: Enterococcus faecium; assay: Antibacterial activity against Enterococcus faecium WCC 0537 assessed as inhibition of bacterial growth by Mueller-Hinton broth based assay
[21] = test system: Enterococcus faecium; assay: Antibacterial activity against Enterococcus faecium WCC 0586 assessed as inhibition of bacterial growth by Mueller-Hinton broth based assay
[22] = test system: Enterococcus faecium; assay: Antibacterial activity against vancomycin-resistant Enterococcus faecium WCC 0541 assessed as inhibition of bacterial growth by Mueller-Hinton broth based assay
[23] = test system: Enterococcus faecium; assay: Antibacterial activity against Enterococcus faecium WCC 0545 assessed as inhibition of bacterial growth by Mueller-Hinton broth based assay
[24] = test system: Enterococcus faecium; assay: Antibacterial activity against Enterococcus faecium WCC 0553 assessed as inhibition of bacterial growth by Mueller-Hinton broth based assay
[25] = test system: Enterococcus faecium; assay: Antibacterial activity against Enterococcus faecium WCC 0558 assessed as inhibition of bacterial growth by Mueller-Hinton broth based assay
[26] = test system: Enterococcus faecium; assay: Antibacterial activity against Enterococcus faecium WCC 0587 assessed as inhibition of bacterial growth by Mueller-Hinton broth based assay
[27] = test system: Mycolicibacterium fortuitum; assay: Antimycobacterial activity against Mycobacterium fortuitum ATCC 6891 assessed as inhibition of bacterial growth measured after 2 days by resazurin dye based analysis; details: ATCC 6891, 48 h, time 2 day
Procedure, shortened: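 Cultured in 7H9 with 0.2% glycerol, 10% OADC and 0.05% Tween-80. Inoculum diluted to ~5 × 10^5 CFU/mL and confirmed at 3–8 × 10^5 by plating on 7H10 agar. Growth read at 2 days, then 30 μg/mL resazurin added for one more day. Values averaged from at least two experiments.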

SMILES: CN1C(=O)[C@@H]2NC(=O)[C@@H]3NC(=O)[C@@H](c4ccc(O)cc4)NC(=O)[C@H](NC(=O)C(N)c4ccc(O)cc4)Cc4c[nH]c5cc(ccc45)-c4cc3cc(c4O)Oc3ccc(cc3)C[C@H]1C(=O)N[C@@H](C(=O)O)c1ccc(O)c(c1)Oc1ccc2cc1 (some centres not stated)
- MIC [1]: 8 µg/mL (≈ 7.14 µM)
- MIC [2]: 8 µg/mL (≈ 7.14 µM)
- MIC [3]: 8 µg/mL (≈ 7.14 µM)
- MIC [4]: 8 µg/mL (≈ 7.14 µM)
- MIC [5]: 8 µg/mL (≈ 7.14 µM)
- MIC [6]: 8 µg/mL (≈ 7.14 µM)
- MIC [7]: 4 µg/mL (≈ 3.57 µM)
- MIC [8]: 8 µg/mL (≈ 7.14 µM)
- MIC [9]: 8 µg/mL (≈ 7.14 µM)
- MIC [10]: 8 µg/mL (≈ 7.14 µM)
- MIC [11]: 8 µg/mL (≈ 7.14 µM)
- MIC [12]: 8 µg/mL (≈ 7.14 µM)
- MIC [13]: 4 µg/mL (≈ 3.57 µM)
- MIC [14]: 4 µg/mL (≈ 3.57 µM)
- MIC [15]: 8 µg/mL (≈ 7.14 µM)
- MIC [16]: 4 µg/mL (≈ 3.57 µM)
- MIC [17]: 8 µg/mL (≈ 7.14 µM)
- MIC [18]: 8 µg/mL (≈ 7.14 µM)
- MIC [19]: 4 µg/mL (≈ 3.57 µM)
- MIC [20]: 8 µg/mL (≈ 7.14 µM)
- MIC [21]: 8 µg/mL (≈ 7.14 µM)
- MIC [22]: 8 µg/mL (≈ 7.14 µM)
- MIC [23]: 8 µg/mL (≈ 7.14 µM)
- MIC [24]: 8 µg/mL (≈ 7.14 µM)
- MIC [25]: 8 µg/mL (≈ 7.14 µM)
- MIC [26]: 8 µg/mL (≈ 7.14 µM)
- MIC [27]: 8 µg/mL (≈ 7.14 µM)
